Experimental data reported in ChEMBL document CHEMBL1153955, “Indolylarylsulfones bearing natural and unnatural amino acids. Discovery of potent inhibitors of HIV-1 non-nucleoside wild type and resistant mutant strains reverse transcriptase and coxsackie B4 virus” (J Med Chem, 2009).

Legend:
[1] = test system: Respiratory syncytial virus; test: Antiviral activity against RSV Long in human HeLa cells assessed as protection against virus-induced cytopathicity; assay type: functional, organism-based
Summary of the method: (§1)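 Confluent cell monolayers inoculated with 100 CCID₅₀ virus. After 1-2 h adsorption, residual virus removed and cultures incubated with varying compound concentrations. Cytopathicity scored once it reached completion in untreated infected controls. EC₅₀ = dose reducing virus-induced cytopathogenicity by 50%.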

[2] = test system: Vesicular stomatitis virus; test: Antiviral activity against VSV in human HeLa cells assessed as protection against virus-induced cytopathicity; assay type: functional, organism-based
[3] = test system: Human immunodeficiency virus 1; test: Antiviral activity against HIV1 3B in human CEM cells assessed as protection against virus-induced cytopathicity after 4 days; assay type: functional, organism-based; details: Human immunodeficiency virus 1, 3B, CCRF-CEM, 96 h
Summary of the method: (§2)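 CEM cells (~3 × 10⁵ cells/mL) infected with ~100 CCID₅₀ per mL of HIV-1 (IIIB) or HIV-2 (ROD), then seeded into wells containing compound dilutions. After 4 days at 37 °C, syncytium (giant cell) formation was examined microscopically. EC₅₀ = concentration protecting CEM cells from HIV cytopathicity by 50%.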

[4] = test system: Human immunodeficiency virus 2; test: Antiviral activity against HIV2 ROD in human CEM cells assessed as protection against virus-induced cytopathicity after 4 days; assay type: functional, organism-based; details: Human immunodeficiency virus 2, ROD, CCRF-CEM, 96 h; summary of the method: as §2
[5] = test system: L1210; test: Antiproliferative activity against mouse L1210 cells after 2 days; assay type: cell-based; details: L1210, 48 h
Summary of the method: (§3)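 Cells seeded at 5 × 10⁴ to 7.5 × 10⁴ cells/200 µL with or without serial compound dilutions; incubated at 37 °C for 2 days (L1210) or 3 days (Molt4/C8, CEM). Cell numbers counted with a Coulter counter. CC₅₀ = concentration reducing proliferation by 50% versus untreated controls, read from plots of cell number (% of control) against concentration. Means of at least two independent experiments.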

[6] = Antiproliferative activity against human Molt4/C8 cells after 3 days; assay type: cell-based; details: MOLT-4, 72 h; summary of the method: as §3
[7] = test system: CCRF-CEM; test: Antiproliferative activity against human CEM cells after 3 days; assay type: cell-based; details: 72 h; summary of the method: as §3
[8] = biological target: Human immunodeficiency virus type 1 reverse transcriptase (Human immunodeficiency virus 1, UniProt Q72547); test: Inhibition of HIV1 reverse transcriptase p66/p51; details: read-out: IC50
[9] = biological target: Human immunodeficiency virus type 1 reverse transcriptase (Human immunodeficiency virus 1, UniProt Q72547, L100I); test: Inhibition of HIV1 reverse transcriptase p66/p51 L100I mutant; details: read-out: IC50
Summary of the method: (§4)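 Substrate was 0.5 µg poly(rA)/oligo(dT) 10:1 (0.3 µM 3′-OH ends) with 10 µM [³H]dTTP, at 37 °C. Acid-precipitable radioactivity was counted on GF/C filters after TCA washes.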

[10] = biological target: Human immunodeficiency virus type 1 reverse transcriptase (Human immunodeficiency virus 1, UniProt Q72547, K103N); test: Inhibition of HIV1 reverse transcriptase p66/p51 K103N mutant; details: read-out: IC50; summary of the method: as §4
[11] = biological target: Human immunodeficiency virus type 1 reverse transcriptase (Human immunodeficiency virus 1, UniProt Q72547, Y181I); test: Inhibition of HIV1 reverse transcriptase p66/p51 Y181I mutant; details: read-out: IC50; summary of the method: as §4
[12] = Cytotoxicity against human HeLa cells assessed as drug level causing microscopically detectable alteration of normal cell morphology after 3 days; assay type: cell-based
Summary of the method: (§5)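 Serial compound dilutions added to confluent HeLa or Vero monolayers. MCC = minimum concentration causing microscopically detectable alteration of cell morphology after 3 days of incubation.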

[13] = Cytotoxicity against african green monkey Vero cells assessed as drug level causing microscopically detectable alteration of normal cell morphology after 3 days; assay type: cell-based; details: chlorocebus sabaeus; summary of the method: as §5
[14] = test system: Coxsackievirus B4; test: Antiviral activity against Coxsackievirus B4 in human HeLa cells assessed as protection against virus-induced cytopathicity; assay type: functional, organism-based; details: Enterovirus B; summary of the method: as §1
[15] = test system: Coxsackievirus B4; test: Antiviral activity against Coxsackievirus B4 in african green monkey Vero cells assessed as protection against virus-induced cytopathicity; assay type: functional, organism-based; details: Enterovirus B; summary of the method: as §1
[16] = test system: Human respirovirus 3; test: Antiviral activity against Parainfluenza virus type 3 in african green monkey Vero cells assessed as protection against virus-induced cytopathicity; assay type: functional, organism-based; details: Human respirovirus 3, Vero; summary of the method: as §1
[17] = test system: Mammalian orthoreovirus 1; test: Antiviral activity against Reovirus 1 in african green monkey Vero cells assessed as protection against virus-induced cytopathicity; assay type: functional, organism-based; details: Mammalian orthoreovirus 1, Vero; summary of the method: as §1
[18] = test system: Sindbis virus; test: Antiviral activity against Sindbis virus in african green monkey Vero cells assessed as protection against virus-induced cytopathicity; assay type: functional, organism-based; summary of the method: as §1
[19] = test system: Punta Toro virus; test: Antiviral activity against Punta Toro virus in african green monkey Vero cells assessed as protection against virus-induced cytopathicity; assay type: functional, organism-based; summary of the method: as §1
[20] = Cytotoxicity against human HEL cells assessed as drug level causing microscopically detectable alteration of normal cell morphology after 3 days; assay type: cell-based
[21] = test system: Human alphaherpesvirus 1; test: Antiviral activity against HSV1 KOS in human HEL cells assessed as protection against virus-induced cytopathicity; assay type: functional, organism-based; details: Human alphaherpesvirus 1, KOS
[22] = test system: Human alphaherpesvirus 2; test: Antiviral activity against HSV2 G in human HEL cells assessed as protection against virus-induced cytopathicity; assay type: functional, organism-based; details: Human alphaherpesvirus 2, strain G; summary of the method: as §1
[23] = test system: Vaccinia virus; test: Antiviral activity against Vaccinia virus Lederle in human HEL cells assessed as protection against virus-induced cytopathicity; assay type: functional, organism-based; details: Orthopoxvirus vaccinia
[24] = test system: Vesicular stomatitis virus; test: Antiviral activity against VSV in human HEL cells assessed as protection against virus-induced cytopathicity; assay type: functional, organism-based
[25] = test system: Human alphaherpesvirus 1; test: Antiviral activity against thymidine kinase deficient and acyclovir resistant HSV1 KOS in human HEL cells assessed as protection against virus-induced cytopathicity; assay type: functional, organism-based; details: Human alphaherpesvirus 1, KOS
[26] = Cytotoxicity against MDCK cells assessed as drug level causing microscopically detectable alteration of normal cell morphology; assay type: cell-based, Canis lupus familiaris; details: dog
[27] = Cytotoxicity against MDCK cells by MTS assay; assay type: cell-based, Canis lupus familiaris; details: dog
[28] = test system: Influenza A virus; test: Antiviral activity against influenza H1N1 virus in MDCK cells assessed as reduction of virus-induced cytopathicity by visual cytopathic effect scoring method; assay type: functional, organism-based
[29] = test system: Influenza A virus; test: Antiviral activity against influenza H1N1 virus in MDCK cells assessed as reduction of virus-induced cytopathicity by MTS method; assay type: functional, organism-based; details: Influenza A virus, H1N1, MDCK
[30] = test system: Influenza A virus H3N2; test: Antiviral activity against influenza H3N2 virus in MDCK cells assessed as reduction of virus-induced cytopathicity by visual cytopathic effect scoring method; assay type: functional, organism-based
[31] = test system: Influenza A virus H3N2; test: Antiviral activity against influenza H3N2 virus in MDCK cells assessed as reduction of virus-induced cytopathicity by MTS method; assay type: functional, organism-based
[32] = test system: Influenza B virus; test: Antiviral activity against influenza B virus in MDCK cells assessed as reduction of virus-induced cytopathicity by visual cytopathic effect scoring method; assay type: functional, organism-based
[33] = test system: Influenza B virus; test: Antiviral activity against influenza B virus in MDCK cells assessed as reduction of virus-induced cytopathicity by MTS method; assay type: functional, organism-based
[34] = Cytotoxicity against feline CRFK cells by MTS assay; assay type: cell-based, Felis catus; details: cat
[35] = test system: Feline coronavirus; test: Antiviral activity against Feline coronavirus in feline […] cells assessed as inhibition of virus-induced cytopathicity; assay type: functional, organism-based; details: Alphacoronavirus 1
[36] = test system: Felid alphaherpesvirus 1; test: Antiviral activity against Feline herpesvirus in feline […] cells assessed as inhibition of virus-induced cytopathicity; assay type: functional, organism-based

SMILES: Cc1cc(C)cc(S(=O)(=O)c2c(C(=O)NC(C)CC(N)=O)[nH]c3ccc(Cl)cc23)c1 (stereo not drawn)
- EC50 [1]: > 20 µM
- EC50 [2]: > 20 µM
- EC50 [3]: 0.026 µM
- EC50 [4]: 30 µM
- IC50 [5]: 48 µM
- IC50 [6]: 36 µM
- IC50 [7]: 32 µM
- IC50 [8]: 0.12 µM
- IC50 [9]: 0.252 µM
- IC50 [10]: 0.288 µM
- IC50 [11]: 4.14 µM
- MCC at 72 h [12]: ≥ 20 µM
- MCC at 72 h [13]: 100 µM
- EC50 [14]: 4.5 µM
- EC50 [15]: 16 µM
- EC50 [16]: > 20 µM
- EC50 [17]: > 20 µM
- EC50 [18]: > 20 µM
- EC50 [19]: > 20 µM
- MCC at 72 h [20]: 100 µM
- EC50 [21]: > 20 µM
- EC50 [22]: > 20 µM
- EC50 [23]: > 20 µM
- EC50 [24]: > 20 µM
- EC50 [25]: > 20 µM
- MCC [26]: 20 µM
- CC50 [27]: 13.5 µM
- EC50 [28]: > 4 µM
- EC50 [29]: > 4 µM
- EC50 [30]: > 4 µM
- EC50 [31]: > 4 µM
- EC50 [32]: > 4 µM
- EC50 [33]: > 4 µM
- CC50 [34]: 18.9 µM
- EC50 [35]: > 4 µM
- EC50 [36]: > 4 µM

SMILES: Cc1cc(C)cc(S(=O)(=O)c2c(C(=O)NC(C)CC(N)=O)[nH]c3ccc(Br)cc23)c1 (stereo not drawn)
- EC50 [1]: > 20 µM
- EC50 [2]: > 20 µM
- EC50 [3]: 0.0015 µM
- EC50 [4]: > 10 µM
- IC50 [5]: 16 µM
- IC50 [6]: 16 µM
- IC50 [7]: 18 µM
- IC50 [8]: 0.081 µM
- IC50 [9]: 0.296 µM
- IC50 [10]: 0.321 µM
- IC50 [11]: 15.8 µM
- MCC at 72 h [12]: ≥ 20 µM
- MCC at 72 h [13]: ≥ 20 µM
- EC50 [14]: ≥ 20 µM
- EC50 [15]: > 20 µM
- EC50 [16]: > 20 µM
- EC50 [17]: > 20 µM
- EC50 [18]: > 20 µM
- EC50 [19]: > 20 µM
- MCC at 72 h [20]: 20 µM
- EC50 [21]: > 4 µM
- EC50 [22]: > 4 µM
- EC50 [23]: > 4 µM
- EC50 [24]: > 4 µM
- EC50 [25]: > 4 µM
- MCC [26]: ≥ 4 µM
- CC50 [27]: 79 µM
- EC50 [28]: > 4 µM
- EC50 [29]: > 4 µM
- EC50 [30]: > 4 µM
- EC50 [31]: > 4 µM
- EC50 [32]: > 4 µM
- EC50 [33]: > 4 µM
- CC50 [34]: 11.1 µM
- EC50 [35]: > 4 µM
- EC50 [36]: > 4 µM

SMILES: Cc1cc(C)cc(S(=O)(=O)c2c(C(=O)NC(C)CC(N)=O)[nH]c3ccc(Cl)c(F)c23)c1 (stereo not drawn)
- EC50 [1]: 20 µM
- EC50 [2]: > 20 µM
- EC50 [3]: 0.0046 µM
- EC50 [4]: > 10 µM
- IC50 [5]: 42 µM
- IC50 [6]: 25 µM
- IC50 [7]: 27 µM
- IC50 [8]: 0.359 µM
- IC50 [9]: 0.39 µM
- IC50 [10]: 3.39 µM
- IC50 [11]: > 40 µM
- MCC at 72 h [12]: 100 µM
- MCC at 72 h [13]: 100 µM
- EC50 [14]: 9 µM
- EC50 [15]: > 20 µM
- EC50 [16]: > 20 µM
- EC50 [17]: > 20 µM
- EC50 [18]: > 20 µM
- EC50 [19]: > 20 µM
- MCC at 72 h [20]: 100 µM
- EC50 [21]: > 20 µM
- EC50 [22]: > 20 µM
- EC50 [23]: > 20 µM
- EC50 [24]: > 20 µM
- EC50 [25]: > 20 µM
- MCC [26]: 20 µM
- CC50 [27]: 6.2 µM
- EC50 [28]: > 4 µM
- EC50 [29]: > 4 µM
- EC50 [30]: > 4 µM
- EC50 [31]: > 4 µM
- EC50 [32]: > 4 µM
- EC50 [33]: > 4 µM
- CC50 [34]: 42.6 µM
- EC50 [35]: > 20 µM
- EC50 [36]: > 20 µM
